Here are results for 36 sequences from the EternaBench riboswitch data.

A word on the apparent Kd: it is a dissociation constant that holds for the conditions of the assay.

This data set has as its system MS2 coat protein. Description: apparent Kd, MS2 coat protein; higher = weaker binding; RNA-MaP array. The method, boiled down: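 With or without input ligand, designed RNAs transcribed on an Illumina sequencing chip from sequenced DNA templates were incubated at room temperature with fluorescently labeled MS2 coat protein at 1.5 nM to 3 μM. The buffer was Tris-HCl pH 7.5 with KCl, MgCl2, BSA, DTT, tRNA and Tween20, and incubation ran 0.8–1.5 h at the lowest and 10–20 min at the highest concentrations. Apparent Kd is reported as the median of fits to binding curves from individual clusters. Designs measured on fewer than 10 clusters are not included.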

[1] abbreviates: designed as: OFF switch for flavin mononucleotide, no ligand.
Setting [2] is: ligand present: flavin mononucleotide, designed as: OFF switch for flavin mononucleotide.
Setting [3] is: designed as: ON switch for flavin mononucleotide, no ligand.
Setting [4] is: ligand present: flavin mononucleotide, designed as: ON switch for flavin mononucleotide.
Setting [5] is: designed as: ON switch for tryptophan, no ligand.
The mark [6] stands for this setting: ligand present: tryptophan, designed as: ON switch for tryptophan.

For the sequence “GAAUCAUGACAGAAGGCACGGAAUACCCGGCUGUGAGGAUAUGUUUGAAAACAGACAUGAGGAUCACCCAUGUCCGAAGUGUCU”, the “apparent Kd” value came to 301 nM under setting [1] and 555 nM under setting [2].

Turning to “CAUCAAAAGCUAGGAUAUACCUAGAGUACCGGAACAUGAGGAUCACCCAUGUUAGAGUGAUGCUGGUAGAAGGAGCUGGUAAAG”, the “apparent Kd” value reads like this: under setting [3], 31.9 nM; under setting [4], 15.8 nM.

As for “UUCGCCACGCAAGGAUAUGAUACUUAUUGCUGUUCAGAAGGUGCGACAUGAGGAUCACCCAUGUGGUGUGUCCAGGGAGGCUAG”, the “apparent Kd” value amounted to 333 nM under setting [1] and 336 nM under setting [2].

For the sequence “UCAUGGUCAGGAUAUACGAUUAGACAUGGCUUCGAUAAGUCGUAGAAGGGACAUGAGGAUCACCCAUGUAGCAA”, the “apparent Kd” value under setting [1] amounted to 109 nM and the “apparent Kd” value under setting [2] is 33.5 nM.

On to “CUUCAGGGUGCGGCCGCCACUUAUUAGGUGCUUGCGACGCCAGCACAUGAGGAUCACCCAUGUUCAAGGACCGGGCACCACCUUU”, for which the “apparent Kd” value is, setting by setting: under setting [5], 11.5 nM; under setting [6], 12.6 nM.

For “GACCACAUGAGGAUCACCCAUGUCUUGGUCCGAGGACCGGUACGGCCGCCACUCGAGAGCCGUACAAAUAAACGGAGUGCCAUCA”, the “apparent Kd” value is, setting by setting: under setting [5], 15.9 nM; under setting [6], 13.5 nM.

As for “GGGUACAUCUAGAAGGAGAAUCCUCUUGACAUGAGGAUCACCCAUGUCGUAGUCAAGACUAAAAUCUAGGAUAUAGCUGUGCGU”, the “apparent Kd” value under setting [1] turned out to be 233 nM and the “apparent Kd” value under setting [2] was determined as 165 nM.

With “AGAUCCUUGGUCAGGAUAUCCAAUAAAGCCGUUUGGGAGAAGGGACAUGAGGAUCACCCAUGUAAAUUGACCAC”, the “apparent Kd” value by setting is: under setting [1], 12.2 nM; under setting [2], 32.3 nM.

Consider “ACCCGACAAGUGAGGAUAUUGAUAAGAGGAGCUUACAAGAAGGCACAUGAGGAUCACCCAUGUAUUAAGUGAAG”, for which the “apparent Kd” value turned out to be 7.97 nM under setting [1] and 9.8 nM under setting [2].

For the sequence “ACAAUGUGAGGAUAUCGUAAGCAUGACUAUGGCGCUAACACCGAGAAGGCACAUGAGGAUCACCCAUGUCCUGA”, the “apparent Kd” value under setting [1] stood at 6.84 nM and the “apparent Kd” value under setting [2] is 10.7 nM.

In the case of “GUCUGAUGACAUGAGGAUCACCCAUGUUGUAGGGUUACCUUCAGAAGGGCGAACUCGUAUAGAGCGCAGGAUAUGAAUCAAAGA”, the “apparent Kd” value was determined as 29.5 nM under setting [3] and 11.9 nM under setting [4].

As to “ACUCUAAGAUGAGGAUAUCACAUCUUAUCGCCACGGUGGCUUCACAUGAGGAUCACCCAUGUAUGUGAGAAGGCAUUUCCGGAC”, the “apparent Kd” value under setting [1] is 24.1 nM and the “apparent Kd” value under setting [2] was determined as 20.7 nM.

Turning to “CUUUUACAUGAGGAUCACCCAUGUUGUACAGGGUUAGGAUAUCUUAAUGUUAAGUUAAUGAGAGAAGGAACAGUCA”, the “apparent Kd” value was determined as 149 nM under setting [3] and 94.8 nM under setting [4].

Take “AUUUAAAAGUUAGGAUAUCUCAUCAGCUCAAUAGAUGACAUGAGGAUCACCCAUGUGACCAAAGGAGAGAAGGAACUCAUAAUG”: the “apparent Kd” value under setting [1] came to 65.1 nM and the “apparent Kd” value under setting [2] came out at 31.4 nM.

As for “GCGUGGCACUGCAUACACACAUGAGGAUCACCCAUGUAUAGUAGAAGGUUCUUCAGCGGGAACAGAAAGGAUAUACUGAUAGAU”, the “apparent Kd” value is, setting by setting: under setting [3], 7.74 nM; under setting [4], 7.42 nM.

For the sequence “GCUGCACAUUCGGCCGCCACUGCUGUUACAGGAAGCUAUAGCUCACAUGAGGAUCACCCAUGUCCCAGGACCGGGAAAGUAUGGA”, the “apparent Kd” value came out at 72.9 nM under setting [5] and 65.9 nM under setting [6].

“CUUGGCGCUCAGAAGGCCGUCCAUGCACGCGCUAGGACAUGAGGAUCACCCAUGUAUCUAUGGACGGAGGAUAUGAUUCUCUCG”: the “apparent Kd” value was 20.4 nM under setting [3] and 8.75 nM under setting [4].

Take “GAAUGAAGCGAGAAGGGACCAAAUGGGCAGAAACUACAUGAGGAUCACCCAUGUAAAAUAGAUAGUCAGGAUAUCGGAAGAAAG”: the “apparent Kd” value is, setting by setting: under setting [1], 36.4 nM; under setting [2], 31.8 nM.

As for “AAAGGAUUCAAGAAGGUACCCUAACAUGAGGAUCACCCAUGUCUCGGUGGCAUCAAGGUACCUGGUAAGGAUAUUGCAACCACU”, the “apparent Kd” value by setting is: under setting [3], 39.4 nM; under setting [4], 33.2 nM.

“UUUACCGACACAGAUCACUAAAACCUUGAUACCAGUCCCAGUGGCGACCCUUGGCAGCAAUAUACAUGAGGAUCACCCAUGUGCA”: the “apparent Kd” value by setting is: (designed as: OFF switch for theophylline, no ligand) 14.7 nM; (ligand present: theophylline, designed as: OFF switch for theophylline) 16.7 nM.

For the sequence “GCGCGCGUAGUCAGGAUAUGGUAUAAGUAACUUGGCCAGAAGGGACAUGAGGAUCACCCAUGUGCAUUGCUAGC”, the “apparent Kd” value runs as follows: under setting [1], 9.16 nM; under setting [2], 9.47 nM.

As for “GACGUGGAGUCAGGAUAUCGACGACAUUCUUAGCGAGAAGGGACCUAGCUUAGAUCAACAUGAGGAUCACCCAUGUCGAGUUUC”, the “apparent Kd” value turned out to be 21.7 nM under setting [1] and 20.4 nM under setting [2].

For “GACGCGAGCGCACUUACAUGAGGAUCACCCAUGUGUUCCGAAAGAAGGGCUAGUGUACCCGCAGAGCAGGAUAUUUCGAUUUGC”, the “apparent Kd” value by setting is: under setting [3], 186 nM; under setting [4], 121 nM.

With “UAACCACAUGAGGAUCACCCAUGUCCCACAUUCGCAGGAUAUGGGUCACUGAGGUCACUACCAGAAGGGCGGAUGC”, the “apparent Kd” value amounted to 467 nM under setting [3] and 178 nM under setting [4].

“ACCCAUUUGUUAGGAUAUGACUCGAGACAGGUACAUGAGGAUCACCCAUGUUGUACAGGACCGUCUCAGAAGGAACGAACGUAU”: the “apparent Kd” value reads like this: under setting [1], 9.64 nM; under setting [2], 8.75 nM.

As for “CGGAAGUGCAGCGCUUAAAGUACAUGAGGAUCACCCAUGUGAAAGGAUAUAUCGAAGUCAAAAUAAUAGAAGGUUCAGUGGGAU”, the “apparent Kd” value under setting [1] amounted to 22.6 nM and the “apparent Kd” value under setting [2] came to 21.1 nM.

With “AAUUUUUACUCAGGAUAUUGGGAGAGCACGGGUUGUUCUCCCCACAUGAGGAUCACCCAUGUGAUCAAGAAGGGAGACGCAAAG”, the “apparent Kd” value under setting [3] was determined as 25.9 nM and the “apparent Kd” value under setting [4] was determined as 16.8 nM.

Consider “CACGGCAUUGAGAAGGGAGUGACAUGGAACUGCUCAGGAUAUCAACACACAUUGUUAAAGAAAACAUGAGGAUCACCCAUGUUC”, for which the “apparent Kd” value is, setting by setting: under setting [3], 11.2 nM; under setting [4], 9.28 nM.

As to “ACAGGUAGAGGAUAUCGUGAAAGUCACAUGAGGAUCACCCAUGUGGUAAGCAUGUACGCCCGAGAAGGCUAACCGC”, the “apparent Kd” value under setting [1] worked out at 7.57 nM and the “apparent Kd” value under setting [2] is 12.4 nM.

“CUGUGAGUAGGAUAUGAUCACAAGUACAUGAGGAUCACCCAUGUGUGGCUCUGUACCGCCUCAGAAGGACUCGUCU”: the “apparent Kd” value came to 28 nM under setting [1] and 94.8 nM under setting [2].

Take “AAGCUACAUGAGGAUCACCCAUGUCUCACGUCACUAGGAUAUCUGAAGGUGACGAAGUUCAGAGAAGGAGUGCAUC”: the “apparent Kd” value was determined as 97.2 nM under setting [3] and 83.2 nM under setting [4].

Take “CCCAUACAUGAGGAUCACCCAUGUGUUGAUACCAGCAUAUGUAGAUGCCCUUGGCAGCAAGCUUGGGUCACUGGAAAACAUCUAA”: the “apparent Kd” value reads like this: (designed as: ON switch for theophylline, no ligand) 25.9 nM; (ligand present: theophylline, designed as: ON switch for theophylline) 56.5 nM.

“CAUUCACUAACUCCACAUGAGGAUCACCCAUGUUGAGGUCCGAGAAGGUGCACUACGUGGGAGCGCAAGGAUAUCGCCUAGUAA”: the “apparent Kd” value amounted to 9.84 nM under setting [3] and 7.64 nM under setting [4].

For “CGGGCCAUCUAAGGAUAUUUGCCGGCCCGAAGACAUGAGGAUCACCCAUGUGUGAACGGAUGUCGAAAGAAGGUAGACCUGGUC”, the “apparent Kd” value worked out at 300 nM under setting [3] and 206 nM under setting [4].

As to “CACUUCAUAAUAGGAUAUCAUGGAUGACAUGAGGAUCACCCAUGUCCGCACUCUUCAACUACACGUGAGAAGGAUUCGCGGGUC”, the “apparent Kd” value came out at 194 nM under setting [3] and 130 nM under setting [4].

Consider “UCAUCUGGGUCUUUGGUGCACAUGAGGAUCACCCAUGUAACUUAGGAUAUUAGUUAUGAUAUGAUUAAGAAGGAAGUCGCUAUU”, for which the “apparent Kd” value is 15.2 nM under setting [1] and 16.9 nM under setting [2].
